The source made the active and inactive calls. The calls are words filed in the database; no cut-off is given here.
Experiments:
MCF7 [1] = test: Anticancer activity against human MCF7 cells assessed as cell viability at 10 uM after 72 hrs by sulforhodamine B assay relative to control; assay type: functional; details: MCF7, 72 h, read-out: Activity
MCF7 [2] = test: Anticancer activity against human MCF7 cells assessed as cell viability at 30 uM after 72 hrs by sulforhodamine B assay relative to control; assay type: functional; details: MCF7, 72 h, read-out: Activity
Hs-578T [3] = test: Anticancer activity against human Hs 578T cells assessed as cell viability at 10 uM after 72 hrs by sulforhodamine B assay relative to control; assay type: functional; details: read-out: Activity
Hs-578T [4] = test: Anticancer activity against human Hs 578T cells assessed as cell viability at 30 uM after 72 hrs by sulforhodamine B assay relative to control; assay type: functional; details: read-out: Activity
[5] = Cytotoxicity against human MCF10A cells assessed as cell viability at 10 uM after 72 hrs by sulforhodamine B assay relative to control; assay type: cell-based, MCF-10A; details: read-out: Activity
[6] = Cytotoxicity against human MCF10A cells assessed as cell viability at 30 uM after 72 hrs by sulforhodamine B assay relative to control; assay type: cell-based, MCF-10A; details: read-out: Activity
MCF7 [7] = test: Anticancer activity against human MCF7 cells after 72 hrs by sulforhodamine B assay; assay type: functional, cell-based; details: MCF7, 72 h
Outline: (§1)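 Cells seeded at 3000 cells/100 µL per well, left to adhere overnight (18-20 h), then exposed to a range of compound concentrations for 72 h. Vehicle control was 0.5% DMSO. Cytotoxicity was read by sulforhodamine B at 490 nm, with 690 nm as background. IC50 came from sigmoidal variable-slope nonlinear regression on log-transformed data, from at least three independent experiments, each in triplicate.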

Hs-578T [8] = test: Anticancer activity against human Hs 578T cells after 72 hrs by sulforhodamine B assay; assay type: functional, cell-based; outline: as §1
MCF-10A [9] = test: Cytotoxicity against human MCF10A cells after 72 hrs by sulforhodamine B assay; assay type: cell-based; outline: as §1
MCF7 [10] = test: Antimigratory activity against human MCF7 cells assessed as reduction in cell migration at half IC50 to IC50 after 12 to 48 hrs by microscopy based wound healing assay; assay type: functional
Outline: (§2)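 Wound healing: MCF-7 cells plated at 9.0 × 10^5 per 2 mL and grown overnight to confluence. Two scratches made with a pipette tip, then wash with PBS. Treatment at IC50 or ½ IC50, or 0.5% DMSO. Four positions per wound were imaged at 0, 12, 24 and 48 h at 100x. Migration distances were measured and normalised to control. Three independent experiments.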

MCF7 [11] = test: Antiproliferative activity against human MCF7 cells at IC50 after 48 hrs by Brdu incorporation assay relative to control; assay type: functional
Outline: (§3)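 Labelling with 20 µM BrdU (final) for 6 h. FixDenat 30 min, then anti-BrdU-POD 90 min at room temperature. Substrate colour for 5-10 min, stopped with H2SO4, absorbance at 450 nm (reference 690 nm). Cell-free blanks included. At least three independent experiments in triplicate.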

MCF7 [12] = test: Induction of apoptosis in human MCF7 cells at IC50 after 48 hrs by Annexin-V-FITC/propidium iodide staining based flow cytometry; assay type: functional, cell-based
Outline: (§4)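 Floating and adherent cells were pooled and resuspended in binding buffer. Staining with FITC-annexin V and PI for 15 min at room temperature in the dark, followed by flow cytometry quadrant analysis normalised to untreated cells. Two independent experiments, triplicates within each.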

MCF7 [13] = test: Induction of apoptosis in human MCF7 cells assessed as increase in cleaved PARP level at IC50 after 24 hrs by Western blot analysis; assay type: functional, cell-based
Outline: (§5)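 MCF-7 cells at 70-80% confluence were treated at IC50 or with 0.5% DMSO for 24 h. Lysis in Tris/NaCl/EDTA buffer with NP-40, Triton X-100, phosphatase and protease inhibitors. 20 µg protein run on 12% SDS-PAGE and transferred to nitrocellulose. Probed overnight at 4 °C with anti-PARP (1:500) or anti-BIM (1:1000), then HRP secondaries and chemiluminescence. At least two independent experiments.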

MCF7 [14] = test: Induction of apoptosis in human MCF7 cells assessed as increase in Bim level at IC50 after 24 hrs by Western blot analysis; assay type: functional, cell-based; outline: as §5
MCF7 [15] = test: Cell cycle arrest in human MCF7 cells at IC50 after 48 hrs by propidium iodide staining based flow cytometry; assay type: functional
Outline: (§6)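 MCF-7 cells seeded at 2.5×10^5 per well and grown overnight. […] Cells fixed in 70% ethanol for at least 30 min at 4 °C, then stained with PI (50 µg/mL) plus RNase A and Triton X-100 for 1 h in the dark at […]. Flow cytometry with 488 nm excitation gave the phase distribution. Two independent biological replicates.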

MCF7 [16] = test: Induction of microtubule disruption in human MCF7 cells at IC50 after 12 hrs by DAPI staining based microscopic analysis; assay type: cell-based
Outline: (§7)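 MCF-7 cells seeded at 2.0×10^5 per well and incubated overnight. Treatment at IC50 for 12 h, with 0.5% DMSO vehicle and paclitaxel (2 µM) as reference. Fixation in methanol for 20 min at -20 °C and blocking in 5% BSA. β-tubulin antibody (1:200) for 2 h, fluorescent secondary for 1 h, and DAPI nuclear counterstain. Confocal imaging with a 60x oil objective, 405/488 nm excitation.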

MCF7 [17] = test: Antiproliferative activity against human MCF7 cells after 72 hrs in presence of doxorubicin by sulforhodamine B assay; assay type: functional, cell-based; details: MCF7, 72 h
MCF-10A [18] = test: Cytotoxicity against human MCF10A cells after 72 hrs in presence of doxorubicin by sulforhodamine B assay; assay type: cell-based
[19] = Selectivity index, ratio of IC50 for human MCF10A cells in presence of doxorubicin to IC50 for human MCF7 cells in presence of doxorubicin; assay type: toxicity; details: MCF10A cells and MCF7 cells, read-out: Ratio IC50
MCF7 [20] = test: Induction of apoptosis in human MCF7 cells assessed as decrease in Bcl-xL level at IC50 after 48 hrs by Western blot analysis
MCF7 [21] = test: Antiproliferative activity against human MCF7 cells at half IC50 to IC50 after 24 to 48 hrs by Brdu incorporation assay; assay type: functional, cell-based; outline: as §3
MCF7 [22] = test: Antimigratory activity against human MCF7 cells assessed as reduction in cell migration at half IC50 to IC50 after 48 hrs by microscopy based wound healing assay relative to control; assay type: functional; set-up: scale not given: the % may be the effect or the level left; outline: as §2
MCF7 [23] = test: Induction of apoptosis in human MCF7 cells assessed as increase in early apoptotic cells at IC50 after 48 hrs by Annexin-V-FITC/propidium iodide staining based flow cytometry; assay type: functional, cell-based; outline: as §4
MCF7 [24] = test: Induction of apoptosis in human MCF7 cells assessed as increase in late apoptotic cells at IC50 after 48 hrs by Annexin-V-FITC/propidium iodide staining based flow cytometry; assay type: functional, cell-based; outline: as §4
MCF7 [25] = test: Cell cycle arrest in human MCF7 cells assessed as accumulation at G2/M phase at IC50 after 48 hrs by propidium iodide staining based flow cytometry; assay type: functional; outline: as §6
MCF7 [26] = test: Cell cycle arrest in human MCF7 cells assessed as reduction in G0/G1 population at IC50 after 48 hrs by propidium iodide staining based flow cytometry; assay type: functional; outline: as §6
MCF7 [27] = test: Induction of microtubule disruption in human MCF7 cells assessed as cell detachment at IC50 after 12 hrs by DAPI staining based microscopic analysis; outline: as §7
MCF7 [28] = test: Induction of microtubule disruption in human MCF7 cells assessed as cell shrinkage at IC50 after 12 hrs by DAPI staining based microscopic analysis; outline: as §7
MCF7 [29] = test: Induction of microtubule disruption in human MCF7 cells assessed as cell rounding at IC50 after 12 hrs by DAPI staining based microscopic analysis; outline: as §7
MCF7 [30] = test: Induction of microtubule disruption in human MCF7 cells assessed as nuclei contraction at IC50 after 12 hrs by DAPI staining based microscopic analysis; assay type: cell-based
MCF7 [31] = test: Induction of microtubule disruption in human MCF7 cells assessed as nuclei condensation at IC50 after 12 hrs by DAPI staining based microscopic analysis; assay type: cell-based
MCF7 [32] = test: Inhibition of beta-tubulin polymerization in human MCF7 cells assessed as increase in beta-tubulin levels at IC50 after 24 hrs by Western blot analysis; assay type: cell-based
MCF7 [33] = test: Cell cycle arrest in human MCF7 cells assessed as DNA fragmentation at IC50 after 48 hrs by propidium iodide staining based flow cytometry; assay type: functional; outline: as §6
MCF7 [34] = test: Cell cycle arrest in human MCF7 cells assessed as accumulation at sub-G0/G1 phase at IC50 after 48 hrs by propidium iodide staining based flow cytometry; assay type: functional; outline: as §6

SMILES	viability at 10 µM (MCF7 [1]) [%]	viability at 30 µM (MCF7 [2]) [%]	viability at 10 µM (Hs-578T [3]) [%]	viability at 30 µM (Hs-578T [4]) [%]	viability at 72 h, 10 µM [5] [%]	viability at 72 h, 30 µM [6] [%]	IC50 (MCF7 [7]) [µM]	IC50 (Hs-578T [8]) [µM]	IC50 (MCF-10A [9]) [µM]	Activity (MCF7 [10])	Activity (MCF7 [11]) [%]	Activity (MCF7 [12])	Activity (MCF7 [13])	Activity (MCF7 [14])	Activity (MCF7 [15])	Activity (MCF7 [16])	IC50 (MCF7 [17]) [nM]	IC50 (MCF-10A [18]) [nM]	selectivity ratio [19]	Activity (MCF7 [20])	other results
Cc1ccc(C(=O)/C=C/c2cc(Cl)ccc2O)cc1	36.8	27.7	66.3	70.5	33.5	51.1	3.98	4.8	24.2	inactive	>50	inactive	Active	Active	inactive	inactive	270	1100	3.07	Active	
O=C(/C=C/c1cc(Br)ccc1O)c1ccc(Br)cc1	28.7	28.3	63.5	124	32.8	47.6	3.82	5.88	29.3	inactive		inactive	Active	Active	inactive	inactive	280	15100	53	Active	Activity (MCF7 [21]): inactive
COc1cccc(C(=O)CC2C(C#N)=C(N)Oc3c(OC)cc(Br)cc32)c1 (centres undefined)	55.9	33.9	46.1	83.3	32.3	46.3	3.65	4.52	18.9		20		Active	Active			110	1580	13.4	Active	Activity (MCF7 [22]): 50%; Activity (MCF7 [23]): Active; Activity (MCF7 [24]): Active; Activity (MCF7 [25]): Active; Activity (MCF7 [26]): Active; Activity (MCF7 [27]): Active; Activity (MCF7 [28]): Active; Activity (MCF7 [29]): Active; Activity (MCF7 [30]): Active; Activity (MCF7 [31]): Active; inhibition (MCF7 [32]): Active
COc1cccc(C(=O)/C=C/c2cc(Br)ccc2O)c1	26.9	28.3	38.5	55.8	33.8	66.3	5.07	7.27	40.6	inactive	>50		Active	Active		inactive	420	> 60000	> 142	Active	Activity (MCF7 [23]): Active; Activity (MCF7 [24]): Active; Activity (MCF7 [33]): Active; Activity (MCF7 [34]): Active

From ChEMBL document CHEMBL4270591, “Exploitation of new chalcones and 4H-chromenes as agents for cancer treatment” (Eur J Med Chem, 2018)
